Test results from paper PMC7670640 (Pharmacology Research & Perspectives, 2020).

Assay: Multiple ascending dose part
Format: in vivo, human
Method in brief: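 Healthy men, double-blind, randomized 6 active:2 placebo per cohort. Oral test compound or placebo once daily for 14 days, each dose after a moderate-fat meal (~600 calories, ~30% from fat). An expansion cohort (24 planned) assessed GI tolerability. Monitoring covered AEs, physical exams, vital signs, ECGs, clinical labs, suicidal risk, and GI and hepatobiliary abnormalities. AEs were MedDRA 21.0-coded and summarized descriptively.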

[1] = 50 mg once daily for 14 days (N = 6)
[2] = 100 mg once daily for 14 days (N = 6)
[3] = 200 mg once daily for 14 days (N = 25; cohort 5 and expansion cohort)
[4] = 320 mg once daily for 14 days (N = 7)
[5] = Part 2, across 58 participants (GSK3640254 n = 44 or placebo n = 14)

Which “Adverse event: Abdominal distension” value [1] does the source give for C=C(C)[C@@H]1CC[C@]2(NCCN3CCS(=O)(=O)CC3)CC[C@]3(C)[C@H](CC[C@@H]4[C@@]5(C)CC=C(C6=CC[C@@](CF)(C(=O)O)CC6)C(C)(C)[C@@H]5CC[C@]43C)[C@@H]12 [GSK3640254] here?
The value was 0 n (%).

What about the “Adverse event: Abdominal pain” value [1] of the same molecule?
The value was 1 (17) n (%).

And the “Adverse event: Abnormal dreams” value [1]?
Its value is 0 n (%).

And the “Adverse event: Agitation” value [1]?
The value was 0 n (%).

What about the “Adverse event: Any event” value [1] of the same molecule?
The value was 4 (67) n (%).

What about the “Adverse event: Arthropod bite” value [1] of the same molecule?
The value was 0 n (%).

And the “Adverse event: Back pain” value [1]?
The value was 0 n (%).

What about the “Adverse event: Catheter‐site bruise” value [1] of the same molecule?
The value was 0 n (%).

What about the “Adverse event: Catheter‐site pain” value [1] of the same molecule?
The value was 0 n (%).

What about the “Adverse event: Constipation” value [1] of the same molecule?
The value was 0 n (%).

What about the “Adverse event: Contact dermatitis” value [1] of the same molecule?
The value was 1 (17) n (%).

And the “Adverse event: Contusion” value [1]?
The value was 1 (17) n (%).

And the “Adverse event: Disturbance in attention” value [1]?
Its value is 0 n (%).

And the “Adverse event: Dizziness” value [1]?
Its value is 1 (17) n (%).

What about the “Adverse event: Dry skin” value [1] of the same molecule?
The value was 0 n (%).

What about the “Adverse event: Fatigue” value [1] of the same molecule?
Its value is 2 (33) n (%).

And the “Adverse event: Gastrointestinal disorders” value [1]?
The value was 2 (33) n (%).

What about the “Adverse event: Headache” value [1] of the same molecule?
Its value is 3 (50) n (%).

What about the “Adverse event: Lethargy” value [1] of the same molecule?
The value was 0 n (%).

What about the “Adverse event: Musculoskeletal stiffness” value [1] of the same molecule?
Its value is 1 (17) n (%).

And the “Adverse event: Nausea” value [1]?
The value was 0 n (%).

What about the “Adverse event: Oropharyngeal pain” value [1] of the same molecule?
The value was 0 n (%).

And the “Adverse event: Rash” value [1]?
The value was 0 n (%).

And the “Adverse event: Somnolence” value [1]?
Its value is 1 (17) n (%).

And the “Adverse event: Vessel puncture site bruise” value [1]?
The value was 0 n (%).

What about the “Adverse event: Abdominal distension” value [2] of the same molecule?
The value was 0 n (%).

What about the “Adverse event: Abdominal pain” value [2] of the same molecule?
Its value is 0 n (%).

What about the “Adverse event: Abnormal dreams” value [2] of the same molecule?
Its value is 0 n (%).

And the “Adverse event: Agitation” value [2]?
Its value is 1 (17) n (%).

And the “Adverse event: Any event” value [2]?
The value was 5 (83) n (%).

What about the “Adverse event: Arthropod bite” value [2] of the same molecule?
The value was 0 n (%).

What about the “Adverse event: Back pain” value [2] of the same molecule?
Its value is 1 (17) n (%).

And the “Adverse event: Catheter‐site bruise” value [2]?
Its value is 1 (17) n (%).

And the “Adverse event: Catheter‐site pain” value [2]?
The value was 0 n (%).

What about the “Adverse event: Constipation” value [2] of the same molecule?
The value was 0 n (%).

And the “Adverse event: Contact dermatitis” value [2]?
Its value is 0 n (%).

What about the “Adverse event: Contusion” value [2] of the same molecule?
The value was 1 (17) n (%).

And the “Adverse event: Disturbance in attention” value [2]?
The value was 0 n (%).

What about the “Adverse event: Dizziness” value [2] of the same molecule?
Its value is 2 (33) n (%).

And the “Adverse event: Dry skin” value [2]?
Its value is 0 n (%).

And the “Adverse event: Fatigue” value [2]?
The value was 1 (17) n (%).

What about the “Adverse event: Gastrointestinal disorders” value [2] of the same molecule?
Its value is 0 n (%).

What about the “Adverse event: Headache” value [2] of the same molecule?
The value was 1 (17) n (%).

And the “Adverse event: Lethargy” value [2]?
Its value is 0 n (%).

What about the “Adverse event: Musculoskeletal stiffness” value [2] of the same molecule?
The value was 0 n (%).

What about the “Adverse event: Nausea” value [2] of the same molecule?
The value was 0 n (%).

And the “Adverse event: Oropharyngeal pain” value [2]?
Its value is 0 n (%).

What about the “Adverse event: Rash” value [2] of the same molecule?
Its value is 0 n (%).

And the “Adverse event: Somnolence” value [2]?
Its value is 0 n (%).

What about the “Adverse event: Vessel puncture site bruise” value [2] of the same molecule?
The value was 0 n (%).

What about the “Adverse event: Abdominal distension” value [3] of the same molecule?
Its value is 1 (4) n (%).

And the “Adverse event: Abdominal pain” value [3]?
The value was 1 (4) n (%).

What about the “Adverse event: Abnormal dreams” value [3] of the same molecule?
Its value is 2 (8) n (%).

What about the “Adverse event: Agitation” value [3] of the same molecule?
The value was 1 (4) n (%).

And the “Adverse event: Any event” value [3]?
Its value is 19 (76) n (%).

What about the “Adverse event: Arthropod bite” value [3] of the same molecule?
Its value is 0 n (%).

What about the “Adverse event: Back pain” value [3] of the same molecule?
Its value is 2 (8) n (%).

What about the “Adverse event: Catheter‐site bruise” value [3] of the same molecule?
Its value is 1 (4) n (%).

What about the “Adverse event: Catheter‐site pain” value [3] of the same molecule?
The value was 0 n (%).

What about the “Adverse event: Constipation” value [3] of the same molecule?
Its value is 2 (8) n (%).

And the “Adverse event: Contact dermatitis” value [3]?
The value was 7 (28) n (%).

What about the “Adverse event: Contusion” value [3] of the same molecule?
The value was 3 (12) n (%).

And the “Adverse event: Disturbance in attention” value [3]?
The value was 1 (4) n (%).

And the “Adverse event: Dizziness” value [3]?
Its value is 2 (8) n (%).

What about the “Adverse event: Dry skin” value [3] of the same molecule?
Its value is 0 n (%).

And the “Adverse event: Fatigue” value [3]?
Its value is 1 (4) n (%).

What about the “Adverse event: Gastrointestinal disorders” value [3] of the same molecule?
The value was 6 (24) n (%).

What about the “Adverse event: Headache” value [3] of the same molecule?
Its value is 3 (12) n (%).

What about the “Adverse event: Lethargy” value [3] of the same molecule?
The value was 1 (4) n (%).

And the “Adverse event: Musculoskeletal stiffness” value [3]?
The value was 1 (4) n (%).

What about the “Adverse event: Nausea” value [3] of the same molecule?
Its value is 1 (4) n (%).

What about the “Adverse event: Oropharyngeal pain” value [3] of the same molecule?
The value was 1 (4) n (%).

And the “Adverse event: Rash” value [3]?
The value was 1 (4) n (%).

What about the “Adverse event: Somnolence” value [3] of the same molecule?
The value was 0 n (%).

What about the “Adverse event: Vessel puncture site bruise” value [3] of the same molecule?
The value was 1 (4) n (%).

What about the “Adverse event: Abdominal distension” value [4] of the same molecule?
Its value is 0 n (%).

And the “Adverse event: Abdominal pain” value [4]?
Its value is 0 n (%).

What about the “Adverse event: Abnormal dreams” value [4] of the same molecule?
The value was 0 n (%).

What about the “Adverse event: Agitation” value [4] of the same molecule?
Its value is 0 n (%).

And the “Adverse event: Any event” value [4]?
The value was 6 (86) n (%).

And the “Adverse event: Arthropod bite” value [4]?
The value was 2 (29) n (%).

And the “Adverse event: Back pain” value [4]?
Its value is 0 n (%).

And the “Adverse event: Catheter‐site bruise” value [4]?
The value was 0 n (%).

What about the “Adverse event: Catheter‐site pain” value [4] of the same molecule?
The value was 1 (14) n (%).

And the “Adverse event: Constipation” value [4]?
The value was 0 n (%).

And the “Adverse event: Contact dermatitis” value [4]?
Its value is 0 n (%).

What about the “Adverse event: Contusion” value [4] of the same molecule?
Its value is 0 n (%).

What about the “Adverse event: Disturbance in attention” value [4] of the same molecule?
The value was 0 n (%).

And the “Adverse event: Dizziness” value [4]?
Its value is 1 (14) n (%).

What about the “Adverse event: Dry skin” value [4] of the same molecule?
The value was 1 (14) n (%).

What about the “Adverse event: Fatigue” value [4] of the same molecule?
The value was 0 n (%).

And the “Adverse event: Gastrointestinal disorders” value [4]?
The value was 2 (29) n (%).

And the “Adverse event: Headache” value [4]?
Its value is 2 (29) n (%).

And the “Adverse event: Lethargy” value [4]?
The value was 1 (14) n (%).

And the “Adverse event: Musculoskeletal stiffness” value [4]?
Its value is 0 n (%).

And the “Adverse event: Nausea” value [4]?
Its value is 1 (14) n (%).

What about the “Adverse event: Oropharyngeal pain” value [4] of the same molecule?
Its value is 1 (14) n (%).

What about the “Adverse event: Rash” value [4] of the same molecule?
Its value is 0 n (%).

What about the “Adverse event: Somnolence” value [4] of the same molecule?
The value was 1 (14) n (%).

What about the “Adverse event: Vessel puncture site bruise” value [4] of the same molecule?
The value was 0 n (%).

And the participants reporting palpitations (Part 2, 200‐mg + expansion cohort, one participant, mild, unrelated to study drug)?
Its participants reporting palpitations is 2%.

And the “most common AEs: contact dermatitis” value [5]?
The value was 13.8%.

What about the “most common AEs: dizziness” value [5] of the same molecule?
Its value is 12.1%.

And the “most common AEs: headache” value [5]?
The value was 25.9%.

And the “participants discontinued because of grade 1 maculopapular rash” value (expansion cohort, one participant)?
The value was 2%.
